Measured values from BindingDB's records for doi:10.1016/s0960-894x(03)00033-7 (Astrazeneca R&D, 2003).

What was measured:
[1] = biological target: Mu-type opioid receptor (Homo sapiens, UniProt P35372); test: Inhibition of [125I]Enkephalin binding to human mu opioid receptor from membranes of HEK293 cells
Method in brief: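 Filter binding on membranes of HEK293 cells overexpressing human mu opioid receptor, measuring displacement of [125I]-Enkephalin. IC50 came from full dose–response curves on purified material, in single determinations.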

[2] = biological target: Delta-type opioid receptor (Homo sapiens, UniProt P41143); test: ChEBML_145338
Chain of Delta-type opioid receptor (P41143 whole entry): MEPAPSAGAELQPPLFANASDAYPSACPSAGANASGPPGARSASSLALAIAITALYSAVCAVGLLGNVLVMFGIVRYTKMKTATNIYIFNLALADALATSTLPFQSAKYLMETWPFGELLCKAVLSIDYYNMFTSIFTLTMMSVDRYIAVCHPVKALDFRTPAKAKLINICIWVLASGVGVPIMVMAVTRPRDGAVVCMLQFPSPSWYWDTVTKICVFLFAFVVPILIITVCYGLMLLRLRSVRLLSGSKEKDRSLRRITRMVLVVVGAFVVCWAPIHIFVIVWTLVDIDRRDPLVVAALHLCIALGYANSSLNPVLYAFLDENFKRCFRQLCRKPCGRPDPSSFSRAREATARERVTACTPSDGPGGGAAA
Description: Inhibition of [125I]deltorphin binding to human delta opioid receptor from membranes of HEK293 cells

Chain of Mu-type opioid receptor (P35372 whole entry): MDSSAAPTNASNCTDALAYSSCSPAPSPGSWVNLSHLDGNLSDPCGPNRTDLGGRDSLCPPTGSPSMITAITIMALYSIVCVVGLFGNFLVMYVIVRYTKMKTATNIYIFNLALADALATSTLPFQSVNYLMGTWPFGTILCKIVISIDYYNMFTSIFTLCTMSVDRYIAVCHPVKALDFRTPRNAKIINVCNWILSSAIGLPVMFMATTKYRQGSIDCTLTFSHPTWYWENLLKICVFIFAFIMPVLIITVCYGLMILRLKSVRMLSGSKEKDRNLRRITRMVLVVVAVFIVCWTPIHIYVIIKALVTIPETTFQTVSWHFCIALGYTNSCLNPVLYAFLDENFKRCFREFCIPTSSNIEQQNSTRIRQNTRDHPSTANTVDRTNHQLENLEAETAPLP

With `O=c1c(-c2ccccc2)cccn1C(CN1CCCC1)c1ccccc1` (configuration not stated) [3-Phenyl-1-(1-phenyl-2-pyrrolidin-1-yl-ethyl)-1H-pyridin-2-one] as the compound, how does the IC50 [1] read?
Its IC50 is greater than 10 µM.

What about the IC50 [2] of the same compound?
Its IC50 is greater than 10 µM.
